pIC50: −log10 of the molar value. The source made the active and inactive calls. The rule behind the calls is not given here.
Key:
[1] = molecular target: T1, Prostaglandin E synthase (Homo sapiens) (UniProt O14684); experiment: Inhibition of mPGES1 in human A549 cells assessed as reduction in IL-1beta induced PGE2 release by measuring residual activity at 10 uM using PGH2 as substrate preincubated for 15 mins followed by substrate addition and measured after 1 min by RP-UV-HPLC analysis relative to control; assay type: cell-based
T1 sequence (whole entry): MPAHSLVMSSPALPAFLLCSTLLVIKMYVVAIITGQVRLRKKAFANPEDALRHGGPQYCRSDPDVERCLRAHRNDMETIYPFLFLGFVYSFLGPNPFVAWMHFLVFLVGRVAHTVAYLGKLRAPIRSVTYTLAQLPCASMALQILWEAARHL
Summary of the method: (§1)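 The enzyme source was microsomes from IL-1β-stimulated A549 cells in a cell-free assay. The read-out was enzymatic conversion of PGH2 (20 μM) to PGE2.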

[2] = system: A549; experiment: Antiproliferative activity against human A549 cells assessed as inhibition of cell viability incubated for 72 hrs by MTT assay; assay type: functional, cell-based; details: A549, 72 h
Summary of the method: (§2)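 A549 cells were exposed to test compounds in an MTT viability assay (5–100 μM for the 48 h and 72 h exposures). IC50 is the mean ± S.D. of single determinations from three independent experiments.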

[3] = system: A549; experiment: Antiproliferative activity against human A549 cells assessed as inhibition of cell viability incubated for 48 hrs by MTT assay; assay type: functional, cell-based; details: A549, 48 h; summary of the method: as §2
[4] = system: A549; experiment: Antiproliferative activity against human A549 cells assessed as inhibition of cell viability incubated for 24 hrs by MTT assay; assay type: functional, cell-based; details: A549, 24 h; summary of the method: as §2
[5] = molecular target: T2, Prostaglandin E synthase (Homo sapiens, UniProt O14684); experiment: Inhibition of mPGES1 in human A549 cells assessed as reduction in IL-1beta induced PGE2 release using PGH2 as substrate preincubated for 15 mins followed by substrate addition and measured after 1 min by RP-UV-HPLC analysis; assay type: cell-based; summary of the method: as §1
T2 sequence (O14684 whole entry): T1 sequence (whole entry)

[6] = molecular target: T1, Prostaglandin E synthase (Homo sapiens); experiment: Inhibition of mPGES1 in human A549 cells assessed as reduction in IL-1beta induced PGE2 release incubated for 24 hrs by ELISA; assay type: cell-based
Summary of the method: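 A549 cells were incubated for 24 h at 5 or 10 μM in medium with 1% FBS and 10 ng/mL IL-1β. PGE2 released into the medium was quantified by ELISA against DMSO vehicle-treated cells. Values are mean ± SEM (pg/mL) of two independent experiments.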

[7] = system: A549; experiment: Induction of programmed cell death in human A549 cells assessed as accumulation at subG0/G1 phase at 20 to 30 uM incubated for 72 hrs by propidium iodide staining based flow cytometric analysis relative to control; assay type: functional
Summary of the method: (§3)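 A549 human lung epithelial cancer cells were exposed to compound at several concentrations for 48 or 72 h. DNA was then stained with propidium iodide, and the percentage of cells in each cycle phase was measured by flow cytometry. The hypodiploid subG0/G1 fraction was read as cell death. Values are mean ± SEM of two independent experiments, each run in triplicate.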

[8] = system: A549; experiment: Induction of programmed cell death in human A549 cells assessed as accumulation at subG0/G1 phase at 20 to 30 uM incubated for 48 hrs by propidium iodide staining based flow cytometric analysis relative to control; assay type: functional; summary of the method: as §3
[9] = system: A549; experiment: Induction of cell cycle arrest in human A549 cells assessed as accumulation at G2/M phase at 30 uM incubated for 72 hrs by propidium iodide staining based flow cytometric analysis; assay type: functional
Summary of the method: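 A549 cells were treated at several concentrations for 48 or 72 h, then stained for DNA with propidium iodide. Cell-cycle phase percentages were read by flow cytometry. Values are means ± SEM of two independent experiments, each run in triplicate.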

| Structure (SMILES) | Activity [1] | pIC50 [2] | pIC50 [3] | pIC50 [4] | pIC50 [5] | inhibition [6] | also measured |
| --- | --- | --- | --- | --- | --- | --- | --- |
| O=C1OC(O)C(c2cc3ccccc3s2)=C1Br (stereo unspecified) | – | 5.04 | 4.90 | 4.01 | – | – | – |
| Cc1cc(C)c(C(=O)Nc2nc3cc(-c4cccc(CO)c4)ccc3s2)o1 | > 30% | – | – | – | – | – | – |
| Cc1cc(C)c(C(=O)Nc2nc3ccc(-c4cccc(CO)c4)cc3s2)o1 | – | 4.26 | 4.20 | 4.02 | 5.59 | Dose-dependent effect | – |
| NC(=O)c1cccc(-c2ccc3sc(NC(=O)c4ccc(F)cc4C(F)(F)F)nc3c2)c1 | – | 4.72 | 4.30 | 4.01 | 5.77 | Dose-dependent effect | Activity [7]: 7%; Activity [8]: 6% |
| NC(=O)c1cccc(-c2ccc3sc(NC(=O)c4c(Cl)cccc4Cl)nc3c2)c1 | – | – | – | – | – | – | inhibition [1]: inactive |
| O=C(Nc1nc2cc(-c3cccc(CO)c3)ccc2s1)c1ccccc1Br | > 30% | – | – | – | – | – | – |
| O=C(Nc1nc2ccc(-c3cccc(CO)c3)cc2s1)c1ccccc1Br | – | 4.74 | 4.24 | 4.01 | 6.15 | Dose-dependent effect | Activity [9]: Active; Activity [7]: 18%; Activity [8]: 5% |
| Cc1cc(C)c(C(=O)Nc2nc3cc(-c4cccc(C(N)=O)c4)ccc3s2)o1 | – | – | – | – | – | – | inhibition [1]: inactive |
| O=C(Nc1nc2ccc(-c3cccc(CO)c3)cc2s1)c1ccc(F)cc1Cl | – | 4.55 | 4.15 | 4.01 | 5.85 | Dose-dependent effect | Activity [7]: inactive; Activity [8]: inactive |

Further lines, with some results ahead:

| Activity [1] | Structure (SMILES) | pIC50 [2] | pIC50 [3] | pIC50 [4] | pIC50 [5] | inhibition [6] | also measured |
| --- | --- | --- | --- | --- | --- | --- | --- |
| > 30% | O=C(Nc1nc2cc(-c3cccc(CO)c3)ccc2s1)c1ccc(F)cc1Cl | – | – | – | – | – | – |
| > 30% | O=C(Nc1nc2cc(-c3cccc(CO)c3)ccc2s1)c1c(Cl)cccc1Cl | – | – | – | – | – | – |

Reference: ChEMBL document CHEMBL4610110, “Targeting mPGES-1 by a Combinatorial Approach: Identification of the Aminobenzothiazole Scaffold to Suppress PGE2 Levels” (ACS Med Chem Lett, 2020)
